# Measurements collected from several papers.
# Protocols differ between the studies behind these lines.
# Target: NAD-dependent protein deacetylase sirtuin-1 (SIRT1, Homo sapiens, UniProt Q96EB6)
# Effect on: enzyme activity
# Action: inhibitor
# Sequence (Q96EB6 193-741, as in one of the studies): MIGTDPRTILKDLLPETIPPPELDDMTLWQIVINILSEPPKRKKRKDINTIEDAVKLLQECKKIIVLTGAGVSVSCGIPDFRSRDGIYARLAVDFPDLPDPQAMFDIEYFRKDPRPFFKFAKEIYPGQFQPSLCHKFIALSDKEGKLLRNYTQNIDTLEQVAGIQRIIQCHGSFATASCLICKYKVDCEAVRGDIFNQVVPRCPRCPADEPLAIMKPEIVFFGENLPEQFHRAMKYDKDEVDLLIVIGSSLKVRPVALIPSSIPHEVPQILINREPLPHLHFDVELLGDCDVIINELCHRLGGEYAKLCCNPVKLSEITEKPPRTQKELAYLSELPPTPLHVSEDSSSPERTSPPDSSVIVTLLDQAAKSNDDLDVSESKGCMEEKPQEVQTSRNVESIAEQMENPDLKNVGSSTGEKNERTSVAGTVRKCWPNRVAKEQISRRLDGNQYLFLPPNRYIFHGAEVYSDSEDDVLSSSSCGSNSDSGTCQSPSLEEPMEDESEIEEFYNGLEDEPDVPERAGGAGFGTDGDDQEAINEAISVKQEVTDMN
SMILES,assay,conditions,inhibition
O=C(NC1CCC1)[C@H](Cc1c[nH]c2ccccc12)NC(=O)[C@H](CCCCNC(=S)NCCc1nnn[nH]1)NS(=O)(=O)c1cccc(F)c1,,10 µM,17%
CC(=S)NCCCC[C@H](NC(=O)OCc1ccccc1)C(=O)N[C@@H](Cc1c[nH]c2ccccc12)C(=O)N[C@@H](CCC(=O)O)C(N)=O,,1 µM,83%
CCCCCC1C=Cc2cc(Cl)cc(Br)c2O1 (stereo not shown),fluorescence,200 µM,7.1%
NC(=O)CCNC(=S)NCCCC[C@H](NS(=O)(=O)c1cccc(F)c1)C(=O)N[C@@H](Cc1c[nH]c2ccccc12)C(=O)NC1CCC1,,10 µM,3%
Cc1ccc(C(=O)Nc2ccc(S(=O)(=O)O)c3cc(S(=O)(=O)O)cc(S(=O)(=O)O)c23)cc1NC(=O)c1cccc(NC(=O)Nc2cccc(C(=O)Nc3cc(C(=O)Nc4ccc(S(=O)(=O)O)c5cc(S(=O)(=O)O)cc(S(=O)(=O)O)c45)ccc3C)c2)c1,,10 µM,74%
O=C(NC1CCC1)[C@H](Cc1c[nH]c2ccccc12)NC(=O)[C@H](CCCCNC(=S)NCc1n[nH]c(=S)o1)NS(=O)(=O)c1cccc(F)c1,,30 µM,37%
CCCCC[C@@H]1CC(=O)c2cc(Cl)cc(Br)c2O1,fluorescence,200 µM,5.3%
CCCCCCCCCCCCNC(=S)NCCCC[C@H](NC(=O)OCc1ccccc1)C(=O)N[C@@H](Cc1c[nH]c2ccccc12)C(=O)N[C@@H](CCCNC(=N)N)C(N)=O,,1 µM,52%
CCCCCC1CC(=O)c2ccc(F)cc2O1 (stereo not shown),fluorescence,200 µM,3.8%
Ic1cccc2cnccc12,,10 µM,2%
